Measured values reported in PMC10505864 (Asian Pacific Journal of Cancer Prevention : APJCP, 2023).
Converted amounts (≈) assume the structure as drawn. Where two headings read alike, the source gives them in different places.

Columns and labels:
[1] = Pharmacokinetic study of CBZ in rat plasma; assay type: in vivo, rat (Sprague Dawley)
Method in brief: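 Male and female Sprague Dawley rats (~200 g), seven per group, fasted 24 h. Given 10 mg/kg by oral gavage, alone or after 30 mg/kg extract by gavage (three days before, repeated 30 min pre-dose). Orbital blood collected into EDTA from 0–24 h. Plasma precipitated with acetonitrile containing metronidazole benzoate internal standard, then C18 HPLC-UV at 285 nm. Calibration 75–5,000 ng/mL; samples run in duplicate.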

[2] = after oral administration; ref Salemaldajeh et al., 2015; Emad et al., 2018; cited from earlier work
[3] = rat plasma, ref Salemaldajeh et al., 2015, cited from earlier work
[4] = ref Salemaldajeh et al., 2015; Emad et al., 2018; cited from earlier work
[5] = tested on: MCF-7 (human breast cancer cells); experiment: MTT cell viability assay on MCF-7 cells; assay type: cell-based; details: for IC50 / inhibition at 30 µg/mL / inhibition at 60 µg/mL / inhibition at 130 µg/mL / inhibition at 250 µg/mL / inhibition at 500 µg/mL / inhibition at 1000 µg/mL: Homo sapiens, MCF7, 48 h; for IC50: read-out: IC50 µg/mL on MCF-7; for inhibition at 30 µg/mL / inhibition at 60 µg/mL / inhibition at 130 µg/mL / inhibition at 250 µg/mL / inhibition at 500 µg/mL / inhibition at 1000 µg/mL: read-out: Inhibition (%) of MCF-7 Cells
Method in brief: (§1)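 PC3 cells grown in RPMI-1640 and MCF-7 cells in DMEM, each with 10% heat-inactivated FBS, penicillin/streptomycin, L-glutamine and amphotericin B. Seeded at 2 × 10^4 cells/well and grown to ~70% confluence (37°C, 5% CO2). Test compounds given as eight serial dilutions, starting at 1 mg/mL for drugs and 2.5 mg/mL for extract, for 48 h. MTT (5 mg/mL solution) added for 4 h at 25°C; A570 read.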

[6] = tested on: PC3 (human prostate cancer cells); experiment: MTT cell viability assay on PC3 cells; assay type: cell-based; details: for IC50 / inhibition at 30 µg/mL / inhibition at 60 µg/mL / inhibition at 130 µg/mL / inhibition at 250 µg/mL / inhibition at 500 µg/mL / inhibition at 1000 µg/mL: Homo sapiens, PC-3, 48 h; for IC50: read-out: IC50 µg/mL on PC3; for inhibition at 30 µg/mL / inhibition at 60 µg/mL / inhibition at 130 µg/mL / inhibition at 250 µg/mL / inhibition at 500 µg/mL / inhibition at 1000 µg/mL: read-out: Inhibition (%) of PC3 Cells; for cytotoxicity activity (in words): PC3
Method in brief: as §1

[7] = both, Sprague Dawley, rat, plasma, po, 10 mg/kg
[8] = rat plasma, CBZ 10 mg/kg oral gavage, alone, listed as CBZ alone

SMILES | IC50 [5] [µg/mL] | inhibition at 30 µg/mL [5] [%] | inhibition at 60 µg/mL [5] [%] | inhibition at 130 µg/mL [5] [%] | inhibition at 250 µg/mL [5] [%] | inhibition at 500 µg/mL [5] [%] | inhibition at 1000 µg/mL [5] [%] | IC50 [6] [µg/mL] | inhibition at 30 µg/mL [6] [%] | inhibition at 60 µg/mL [6] [%] | inhibition at 130 µg/mL [6] [%] | inhibition at 250 µg/mL [6] [%] | inhibition at 500 µg/mL [6] [%] | inhibition at 1000 µg/mL [6] [%] | cytotoxicity activity (in words) ([6]; MTT, 48 h) | further results
NC(=O)N1c2ccccc2C=Cc2ccccc21 [CBZ, carbamazepine] | 250 ± 44 (≈ 1060 µM) | 11.9 | 19.7 | 30.1 | 53.2 | 69.3 | 83.3 | 130 ± 27 (≈ 550 µM) | 29.7 | 31.4 | 53 | 87.5 | 95.1 | 93.4 | robust | concentration at 24 h ([1]; both, Sprague Dawley, rat, plasma, oral, 10 mg/kg): 65.2 ng/mL; Cmax [1, 7]: 4630 ng/mL; Tmax [1, 7]: 3.5 h; k el [1, 7]: 5e-05 s⁻¹; AUC (0–24 h) [1, 8]: 49225 ng·h/mL; Half-life [1, 8]: 3.78 h; binds to plasma proteins [2]: approximately 75%; Cmax ([3]; CBZ alone): 4,130 ng/mL; Cmax ([3]; CBZ combined with graviola juice): 2,886 ng/mL; drug excreted unchanged without metabolism [4]: about 5%
N.N.[Cl][Pt][Cl] [Cisplatin] |  |  |  |  |  |  |  |  |  |  |  |  |  |  |  | IC50 µg/mL on MCF-7 ([5]; MTT, 48 h, mean ± SD): 14.6 ± 2.4 µg/mL; IC50 µg/mL on PC3 ([6]; MTT, 48 h, mean ± SD): 8.6 ± 1.5 µg/mL
COc1cccc2c1C(=O)c1c(O)c3c(c(O)c1C2=O)C[C@@](O)(C(=O)CO)C[C@@H]3O[C@H]1C[C@H](N)[C@H](O)[C@H](C)O1 [Doxorubicin] | 0.64 ± 0.04 (≈ 1.18 µM) |  |  |  |  |  |  | 0.62 ± 0.06 (≈ 1.14 µM) |  |  |  |  |  |  |  | 
CCCC(CCC)C(=O)O [VPA, valproic acid] | > 1000 | 10.6 | 8.5 | 13.4 | 15.7 | 14.7 | 24.9 | > 1000 | 19.8 | 10.7 | 2.62 | 0.74 | 0.24 | 26.7 | weak | cytotoxicity activity (in words) ([5]; MCF-7, MTT, 48 h): weak
